A word on the EC50: it is the concentration needed to bring the measured effect to its halfway point. A high value points to weaker potency.

This passage reports Kd and EC50 results from ChEMBL document CHEMBL1129630, “Synthesis and structure-activity relationships of retinoid X receptor selective diaryl sulfide analogs of retinoic acid” (J Med Chem, 1996).

Assay [1] concerns the target T1, Retinoic acid receptor beta (Mus musculus, UniProt P22605).
T1 sequence (P22605 whole entry): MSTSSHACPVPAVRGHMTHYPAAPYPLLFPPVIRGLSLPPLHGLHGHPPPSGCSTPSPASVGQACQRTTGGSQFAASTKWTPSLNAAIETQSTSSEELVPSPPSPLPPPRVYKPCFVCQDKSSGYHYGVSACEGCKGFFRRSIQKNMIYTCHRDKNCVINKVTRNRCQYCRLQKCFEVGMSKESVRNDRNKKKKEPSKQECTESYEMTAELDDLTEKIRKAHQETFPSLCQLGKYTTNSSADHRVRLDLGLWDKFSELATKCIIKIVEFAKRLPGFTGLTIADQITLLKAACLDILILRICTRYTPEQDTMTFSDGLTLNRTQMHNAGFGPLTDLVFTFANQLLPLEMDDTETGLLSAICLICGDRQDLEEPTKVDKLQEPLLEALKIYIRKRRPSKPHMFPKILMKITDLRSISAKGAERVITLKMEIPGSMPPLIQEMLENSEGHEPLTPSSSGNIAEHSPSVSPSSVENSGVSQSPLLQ
Kind of assay: Dissociation constant for binding to Retinoic acid receptor beta;NA=not active. The method in brief:
(§1)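 Competitive binding assays against each receptor subtype, with Kd values taken from competition.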

For assay [2], the target named is T2, Retinoic acid receptor alpha (Mus musculus, UniProt P11416).
T2 sequence (P11416 whole entry): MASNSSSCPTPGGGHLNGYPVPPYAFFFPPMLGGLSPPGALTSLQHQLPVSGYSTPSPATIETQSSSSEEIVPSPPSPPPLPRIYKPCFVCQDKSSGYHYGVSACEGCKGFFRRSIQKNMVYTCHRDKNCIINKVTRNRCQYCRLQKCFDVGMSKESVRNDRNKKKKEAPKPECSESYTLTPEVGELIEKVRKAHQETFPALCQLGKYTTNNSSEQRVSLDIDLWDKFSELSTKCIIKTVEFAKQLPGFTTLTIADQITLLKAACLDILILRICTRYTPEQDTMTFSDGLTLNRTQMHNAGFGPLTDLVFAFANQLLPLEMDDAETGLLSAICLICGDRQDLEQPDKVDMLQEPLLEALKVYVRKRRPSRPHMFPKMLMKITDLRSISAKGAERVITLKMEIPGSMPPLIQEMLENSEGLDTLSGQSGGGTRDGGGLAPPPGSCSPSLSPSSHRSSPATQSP
Description: Dissociation constant for binding to Retinoic acid receptor alpha;NA=not active. The gist of the method: as §1

Assay [3] has as its target T3, Retinoic acid receptor gamma (Homo sapiens, UniProt P13631).
T3 sequence (P13631 whole entry): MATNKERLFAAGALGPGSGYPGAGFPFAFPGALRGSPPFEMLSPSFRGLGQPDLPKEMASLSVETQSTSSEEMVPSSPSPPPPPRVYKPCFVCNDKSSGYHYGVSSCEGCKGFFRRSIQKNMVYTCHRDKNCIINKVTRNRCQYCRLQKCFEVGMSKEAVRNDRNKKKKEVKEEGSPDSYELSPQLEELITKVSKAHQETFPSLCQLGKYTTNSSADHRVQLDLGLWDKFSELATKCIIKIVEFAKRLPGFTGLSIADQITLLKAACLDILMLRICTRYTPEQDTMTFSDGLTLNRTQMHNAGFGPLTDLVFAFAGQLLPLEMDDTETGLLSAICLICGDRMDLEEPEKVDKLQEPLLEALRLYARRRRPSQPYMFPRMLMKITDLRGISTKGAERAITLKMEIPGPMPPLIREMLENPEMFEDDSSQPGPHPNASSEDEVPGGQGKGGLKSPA
Kind of assay: Transcriptional activation of Retinoic acid receptor RAR gamma. The arrangement: species or system Cercopithecidae. The gist of the method:
(§2)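 CV-1 cells transiently cotransfected with the receptor construct and a reporter gene, with induced transcription measured. Activity is normalized to all-trans RA. EC50 is the concentration giving 50% of maximal observed response, from a single experiment in triplicate.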

Assay [4] concerns the target T4, Retinoic acid receptor RXR-alpha (Homo sapiens, UniProt P19793).
T4 sequence (P19793 whole entry): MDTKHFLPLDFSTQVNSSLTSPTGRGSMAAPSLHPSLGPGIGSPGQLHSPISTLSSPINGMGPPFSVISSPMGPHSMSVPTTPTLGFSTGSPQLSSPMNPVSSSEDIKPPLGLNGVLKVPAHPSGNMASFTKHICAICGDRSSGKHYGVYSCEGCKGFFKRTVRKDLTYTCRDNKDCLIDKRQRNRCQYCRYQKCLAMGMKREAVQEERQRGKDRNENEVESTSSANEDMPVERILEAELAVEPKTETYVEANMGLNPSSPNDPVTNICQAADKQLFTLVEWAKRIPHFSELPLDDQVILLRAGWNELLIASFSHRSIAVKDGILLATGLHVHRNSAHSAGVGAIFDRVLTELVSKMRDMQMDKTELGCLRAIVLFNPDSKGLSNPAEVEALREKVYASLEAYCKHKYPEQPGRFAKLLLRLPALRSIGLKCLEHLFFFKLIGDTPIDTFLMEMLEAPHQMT
Description: Transcriptional activation of Retinoid X receptor RXR alpha. Further details: species or system Cercopithecidae; call rule not given here. The gist of the method:
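Transient cotransfection of CV-1 cells with the receptor gene construct plus a reporter gene, read as induced transcription. Activity normalized to all-trans RA. EC50 taken as the concentration giving 50% of the maximal observed response. Single experiment, triplicate determinations.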

Assay [5] has as its target T5, Retinoic acid receptor beta (Homo sapiens, UniProt P10826).
T5 sequence (P10826 whole entry): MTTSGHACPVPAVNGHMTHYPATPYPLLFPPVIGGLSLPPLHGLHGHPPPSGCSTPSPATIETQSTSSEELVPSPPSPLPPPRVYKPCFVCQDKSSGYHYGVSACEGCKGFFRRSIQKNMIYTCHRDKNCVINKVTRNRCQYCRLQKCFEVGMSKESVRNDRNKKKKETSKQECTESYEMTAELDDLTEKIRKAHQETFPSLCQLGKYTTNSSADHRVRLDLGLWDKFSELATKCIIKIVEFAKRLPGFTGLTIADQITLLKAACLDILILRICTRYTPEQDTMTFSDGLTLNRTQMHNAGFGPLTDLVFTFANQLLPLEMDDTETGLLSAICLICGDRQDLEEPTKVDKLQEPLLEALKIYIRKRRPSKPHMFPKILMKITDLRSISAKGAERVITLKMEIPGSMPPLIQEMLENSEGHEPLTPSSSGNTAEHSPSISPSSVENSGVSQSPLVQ
Description: Transcriptional activation of Retinoic acid receptor RAR beta. Further details: species or system Cercopithecidae. The gist of the method:
as §2

The target in assay [6] is T4, Retinoic acid receptor RXR-alpha. Kind of assay: Transcriptional activation of Retinoid X receptor RXR alpha;NA=not active. The arrangement: species or system Cercopithecidae. The gist of the method:
as §2

For the molecule `Cc1cc2c(cc1Sc1ccc(C(=O)O)cn1)C(C)(C)CCC2(C)C`, the Kd result in assay [1] and in assay [2] was “Not Active” each time.

In the case of `Cc1cc2c(cc1Sc1ccc(C(=O)O)cc1)C(C)(C)CCC2(C)C`, the EC50 result in assay [3] is on record as “Not Active”.

`CC1(C)CCC(C)(C)c2cc(Sc3ccc(C(=O)O)cc3)ccc21`: the EC50 in assay [4] came out at 770 nM; in assay [3], 340 nM; in assay [5] it was 570 nM.

Take `Cc1cc2c(cc1[S+]([O-])c1ccc(C(=O)O)cc1)C(C)(C)CCC2(C)C` (configuration not stated): the EC50 entry in assay [6] was “Not Active”.
